Rtt109 Vps75 – inhibitors of Candida albicans Rtt109/Vps75 histone acetyltransferase; Q5AAJ8; purified Rtt109/Vps75, ThioGlo CoA-SH fluorescence, 4 h; inhibition, % at 34.9 µM; 330,000 tested, 0.16% active; AID 540336;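 active means inhibition of at least 50% in every replicate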
Target sequence (Q5AAJ8 whole entry, looked up): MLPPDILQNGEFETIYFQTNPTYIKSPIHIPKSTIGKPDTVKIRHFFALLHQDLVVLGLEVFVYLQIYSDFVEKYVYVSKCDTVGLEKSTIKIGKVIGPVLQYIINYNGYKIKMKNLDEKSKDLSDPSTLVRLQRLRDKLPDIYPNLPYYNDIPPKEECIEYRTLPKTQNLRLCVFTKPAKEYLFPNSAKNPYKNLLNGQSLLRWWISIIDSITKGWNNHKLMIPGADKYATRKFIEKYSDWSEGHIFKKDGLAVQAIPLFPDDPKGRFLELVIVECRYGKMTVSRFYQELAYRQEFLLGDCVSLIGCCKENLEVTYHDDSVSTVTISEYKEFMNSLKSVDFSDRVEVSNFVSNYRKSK
dFosB act – mouse delta FosB homodimer activation | P13346 | purified delta FosB, TAMRA-CDK5 oligo fluorescence polarization; percent of positive-control signal above neutral wells | activation, % at 25 µM | 340,000 tested, 0.99% active | AID 493131;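 active means mean activation above about 17%, with every replicate also reaching it, limit read from the data, passing the limit was not always enough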
Cneo AK release – Cryptococcus neoformans lysis via adenylate kinase release; 360,000 tested, 0.2% active; AID 651654; C. neoformans lysis, adenylate kinase release luminescence, 4 h; normalised: neutral wells 0, clomiphene wells 100; lysis activity, % at 15 µM;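 active means mean lysis activity across replicates of at least 80%, whatever share of replicates individually reach that level; inactive means mean lysis activity below 80%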
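Signal: Adenylate kinase release luminescence | Assay system: Log-phase Cryptococcus neoformans yeast cells | Input: Cells at 5 × 10^6 per mL | Buffer or medium: Fresh YPD growth medium | Compound: Single dose | Schedule: Static 4 h at 37 °C with compound, 1 h detection | Controls: Clomiphene | Read-out: Luminescence rise reflecting yeast cell lysis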
miR-122 sensor – blocks miR-122 activity in Huh7 sensor cells | 340,000 tested, 0.3% active | AID 602342 | activation (reporter increase), % at 12.5 µM | Huh7 miR-122 Renilla luciferase sensor, 48 h; neutral wells = 0, positive control = 100;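 active means mean replicate activation score at least 90 and every replicate individually at or above 90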;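 further: higher luciferase means less miR-122 activity so hits act as miR-122 inhibitors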
GSIS activator – GLuc luminescence reporter in INS-1E cells, primary screen for activators of glucose-dependent secretion of insulin. 370,000 tested, 0.61% active. INS-1E GLuc reporter insulin secretion, 2-3 h. activation, % at 16.6 µM;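 active means lowest replicate activation of at least 40%, so every replicate reaches that level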;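 further: 0% = median of neutral control wells and 100% = median of IBMX positive control wells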
HIV Env fusion – HIV envelope-mediated fusion inhibition. 360,000 tested, 1.1% active. AID 651610. HeLa-JRFL Env/CEM21 cell fusion, luciferase. inhibition, % at 12.3 µM;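 active means mean replicate inhibition score of at least 50 and every replicate individually at or above 50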;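 further: 0% = plate neutral controls and 100% = maraviroc near 300 nM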
An asterisk follows results filed as active; ? = inconclusive; nt = no result shown; + = active, no number; [ ] = another dose, or the depositor's remark. An excerpt weighted towards active compounds, which were near 2.4% of everything screened.

SMILES	Rtt109 Vps75	dFosB act	Cneo AK release	miR-122 sensor	GSIS activator	HIV Env fusion
Cc1ccc(C(=O)Oc2ccc(-c3nccc(-c4ccccn4)n3)cc2)cc1	3	-3	3	-6	56*	nt
COc1cccc(NC(=O)c2ccccc2)c1	-3	6	3	6	0	-47
COc1ccc(NC(=O)Nc2ccc3c(c2)CC(=O)N([C@H](C)CO)C[C@@H](C)[C@H](CN(C)Cc2ccc(Oc4ccccc4)cc2)O3)cc1	nt	nt	-4	5[16.7 µM]	2	60*[16.7 µM]
C[C@@H]1CN([C@@H](C)CO)C(=O)c2cccc(NS(C)(=O)=O)c2O[C@@H]1CN(C)C(=O)Nc1ccc2c(c1)OCO2	nt	nt	88*	9[16.7 µM]	14	7[16.7 µM]
Brc1ccccc1-c1nnc2sc(Cc3ccccc3)nn12	17	-2	0	-4	nt	57*
Cc1cccc(N2C(=O)N3[C@H](c4ccc(F)cc4)[C@@H]4C(=O)N(C5CCCCC5)C(=O)[C@@H]4[C@]3(Cc3ccc(Cl)cc3)C2=O)c1	-5	5	3	-4	1	91*
COCC(=O)N(C)C[C@@H]1Oc2ncc(C3=CCCC3)cc2C(=O)N([C@@H](C)CO)C[C@H]1C	nt	nt	-4	nt	29	9[16.7 µM]
CN1[C@H](C(=O)NC2Cc3ccccc3C2)[C@@H](CO)[C@@H]2Cn3c(ccc(C4=CCCC4)c3=O)[C@@H]21	nt	nt	1	-8[16.7 µM]	-7	nt
C[C@H]1CN([C@@H](C)CO)C(=O)Cc2cc(NS(=O)(=O)c3ccccc3)ccc2O[C@@H]1CN(C)Cc1ccc(Cl)c(Cl)c1	nt	nt	58	17[16.7 µM]	2	58*[16.7 µM]
CCCC#Cc1ccc([C@H]2[C@H](CO)N3CCCCN(CC4CC4)C[C@@H]23)cc1	nt	nt	0	-25[16.7 µM]	nt	nt
O=C(C[C@@H]1C=C[C@H](NC(=O)CC2CC2)[C@H](CO)O1)NCc1ccc(Cl)cc1	nt	nt	1	nt	-2	-4[16.7 µM]
CN(C)c1ccc(C=c2c3ccccc3n3c2cc(-c2ccc(Cl)cc2)[n+]3C)cc1	-16	50*	nt	nt	-38	0
COC(=O)[C@]12C[C@H](CC(=O)NCCC(C)C)C(=O)N(CCC3=CCCCC3)C1=C[C@H](COCc1ccccc1)O[C@@H]2C	nt	nt	nt	nt	nt	-15
Cc1c(NC(=O)c2cccc(NC(=O)COc3ccccc3C#N)c2)c(=O)n(-c2ccccc2)n1C	-8	-15	nt	nt	-9	60*
Cc1ccc(S(=O)(=O)N[C@@H]2CC[C@@H](CCNC(=O)CN3CCOCC3)O[C@@H]2CO)cc1	nt	nt	-7	nt	14	6[16.7 µM]
COc1ccc(NS(=O)(=O)c2ccc(N3CCCC3)c(NC(=S)Nc3ccc(SC(F)F)cc3)c2)cc1	3	3	2	4	1	nt
COc1ccc(C(=O)NNC(=O)c2ccncc2)cc1	65*	-6	11	1	1	nt
CCN(CC(=O)Nc1cc(Cl)ccc1C)C(=O)c1ccc(=O)n(Cc2ccccc2)n1	-2	-10	10	nt	-15	110*
c1ccc2c(N3CCCCC3)ncnc2c1	-6	-3	0	1	nt	70*
COc1ccc2c3c([nH]c2c1)[C@H](CO)N(C(=O)NC(C)C)CC31CN(C(=O)c2ccccn2)C1	nt	nt	nt	nt	26	nt
CC(C)CCSc1nc(N)c(C#N)cc1C#N	-4	0	2	-11	-11	82*
CCCC#Cc1cnc2c(c1)C(=O)N([C@@H](C)CO)C[C@@H](C)[C@H](CN(C)Cc1ccccc1)O2	nt	nt	0	-8[16.7 µM]	-7	-7[16.7 µM]
Cc1ccc(S(=O)(=O)Nc2cccc3c2O[C@H](CN(C)Cc2ccc(C(=O)Nc4ccccc4N)cc2)[C@H](C)CN([C@H](C)CO)C3=O)cc1	nt	nt	57	189*[16.7 µM]	12	-100[16.7 µM]
COc1cccc(S(=O)(=O)Nc2ccc3c(c2)[C@H]2C[C@H](CC(=O)N(C)C)O[C@@H](CO)[C@H]2O3)c1	nt	nt	99*	4[16.7 µM]	16	nt
O=[N+]([O-])c1ccc(-c2cc(-c3ccc(Cl)cc3)n[nH]2)cc1	-2	2	0	2	71*	nt
SMILES	Rtt109 Vps75	dFosB act	Cneo AK release	miR-122 sensor	GSIS activator	HIV Env fusion
CCN(CC)S(=O)(=O)c1cc(NS(=O)(=O)c2cccs2)ccc1C	-2	1	8	37	nt	?
COc1cc2[nH]c(=S)n(Cc3cccs3)c(=O)c2cc1OC	-2	19*	0	-3	13	5
CC(C)CC#Cc1ccc2c(c1)O[C@@H](CN(C)C(=O)Nc1ccccc1)[C@H](C)CN([C@@H](C)CO)S2(=O)=O	nt	nt	1	17[16.7 µM]	19	-23[16.7 µM]
O=C(O)C[C@@H]1C=C[C@H](NC(=O)Nc2ccccc2)[C@H](CO)O1	nt	nt	-4	nt	5	58*[16.7 µM]
COc1ccc(NC(=O)N(C)C[C@@H]2Oc3ncc(C#Cc4ccc(F)cc4)cc3C(=O)N([C@H](C)CO)C[C@@H]2C)cc1	nt	nt	-1	-9[16.7 µM]	-20	7[16.7 µM]
CC(OC(=O)c1cccc(-n2cnnn2)c1)C(=O)Nc1ccccc1F (stereo not given)	1	-13	-2	1	-11	-38
COc1ccc2c3c(n(C)c2c1)[C@@H](CO)N(Cc1ccncc1)CC31CCN(C(=O)Nc2cccc(F)c2)CC1	nt	nt	nt	nt	-29	nt
CC(=O)N1CCc2cc(S(=O)(=O)Nc3ccc(C)cc3)ccc21	10	5	4	29	-1	12
C[C@H]1CN([C@@H](C)CO)S(=O)(=O)c2ccc(-c3ccc(F)cc3)cc2O[C@@H]1CN(C)C(=O)C1CCCCC1	nt	nt	0	40[16.7 µM]	-16	37[16.7 µM]
CO[C@H]1CN(C)C(=O)c2ccc(NS(C)(=O)=O)cc2OC[C@H](C)N(Cc2ccccc2)C[C@@H]1C	nt	nt	nt	nt	-5	nt
CCCC#Cc1ccc2c(c1)O[C@H](CN(C)C(=O)CN(C)C)[C@@H](C)CN([C@H](C)CO)S2(=O)=O	nt	nt	nt	2[16.7 µM]	11	1[16.7 µM]
C[C@H](CO)N1C[C@H](C)[C@H](CN(C)Cc2ccc3c(c2)OCO3)OCCCC[C@H](C)Oc2ccc(NC(=O)Nc3ccc(C(F)(F)F)cc3)cc2C1=O	nt	nt	11	-26[16.7 µM]	4	61*[16.7 µM]
COCCN(C(=O)COC(=O)Cc1cccc(OC)c1)c1c(N)n(CC(C)C)c(=O)[nH]c1=O	0	-5	nt	-4	53*	3
CCCC(=O)Nc1ccc2c(c1)OC[C@H](C)N(Cc1nccs1)C[C@@H](C)[C@@H](OC)CN(C)C2=O	nt	nt	1	nt	-3	nt
CCN1CCN(Cc2ccc(NC(=O)c3ccc(C)c(NC(=O)C4=NN(c5ccccc5)C(=O)C4)c3)cc2C(F)(F)F)CC1	-2	66*	0	0	15	2
OCCN1CCN(CC(O)COc2ccc(C34CC5CC(CC(C5)C3)C4)cc2)CC1 (stereo not given)	16	4	nt	nt	90*	12
CCCN(C)C[C@@H]1OCCCC[C@@H](C)Oc2ccc(NC(=O)Nc3ccccc3)cc2C(=O)N([C@H](C)CO)C[C@@H]1C	nt	nt	3	5[16.7 µM]	13	-11[16.7 µM]
O=C(Nc1ccc(CN2CCOCC2)cc1)c1ccc(Cl)cc1	1	-9	-1	nt	7	-33
CN(Cc1ccc(F)cc1)C(=O)c1cccc(S(=O)(=O)N2CCN(Cc3ccccc3)CC2)c1	?	-5	8	4	-37	3
CCOC(=O)c1cnc(-n2nc(C)cc2C)nc1NC	nt	-7	14	0	nt	-49
COc1ccc(S(=O)(=O)N2CCOCC2)cc1NC(=O)Cc1sc(C)nc1-c1ccc(F)cc1	-4	-17	-1	11	-15	11
COc1cc2cc(CCO)oc(=O)c2cc1OC	-1	-2	3	-2	31	65*
CCCCC1(Cc2ccc([N+](=O)[O-])cc2)C(=O)N(c2ccccc2)N(c2ccccc2)C1=O	0	2	-1	-9	nt	133*
Cc1ccc(-n2c(C)cc(/C=N/Nc3ccc([N+](=O)[O-])cn3)c2C)cc1	7	-2	0	-3	13	nt
